Reference: ChEMBL document CHEMBL1949512, “RO4383596, an orally active KDR, FGFR, and PDGFR inhibitor: synthesis and biological evaluation” (Bioorg Med Chem, 2005)

Key:
[1] = target: T1, Serine/threonine-protein kinase Sgk1 (Homo sapiens, UniProt O00141); test: Inhibition of SGK
T1 sequence (O00141 whole entry): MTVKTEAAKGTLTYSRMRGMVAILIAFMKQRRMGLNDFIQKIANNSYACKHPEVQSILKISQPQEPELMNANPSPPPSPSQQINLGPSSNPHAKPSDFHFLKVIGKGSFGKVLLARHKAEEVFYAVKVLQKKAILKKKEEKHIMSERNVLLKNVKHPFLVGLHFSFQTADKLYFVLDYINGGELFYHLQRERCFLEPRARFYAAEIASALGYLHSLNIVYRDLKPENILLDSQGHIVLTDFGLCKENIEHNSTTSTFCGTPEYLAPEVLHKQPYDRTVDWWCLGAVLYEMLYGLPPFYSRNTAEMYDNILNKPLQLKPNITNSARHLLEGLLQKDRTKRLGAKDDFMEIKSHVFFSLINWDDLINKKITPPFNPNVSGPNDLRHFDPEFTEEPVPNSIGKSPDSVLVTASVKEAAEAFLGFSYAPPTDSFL

[2] = Half life in Wistar rat at 5 mg/kg, iv; assay type: ADME, organism-based; design: dose 5 mg/kg, route intravenous; conditions: in vivo
In short: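 Wistar rats received one dose, either iv 5 mg/kg via femoral arterial catheter (2% DMA/10% PEG400/88% of 40% HPBCD) or po 50 mg/kg (2% Klucel LF/0.1% Tween 80). Blood came from an implanted jugular catheter, up to 24 h (iv) or 48 h (po), into EDTA. Plasma LC-MS/MS; individual non-compartmental parameters were averaged.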

Question: What does the source list for `COc1ccc(N2Cc3cnc(Nc4ccccc4)nc3N([C@@H]3CC[C@@H](O)C3)C2=O)cc1` (racemic)?
Answer: IC50 [1]: > 125 µM; half-life [2]: 6 h
